Source: PubChem BioAssay
PTEN del growth: growth suppression of PTEN-null HCT116, primary screen, cell-based, CellTiter-Glo; viability, % at 10 µM; AID 827, 2007; 1.2% of 140,000 active; HCT116 PTEN-null viability, 60 h; stronger effect = lower value;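 active means viability at or below a set limit, 4 SD under the median of all tested compounds, cut at about 3.7% in these data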;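 further: PTEN knockout HCT116 line with beta catenin targeted HCT116 as companion control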
Lmaj promast: Leishmania major promastigote growth inhibition, primary screen. Leishmania major promastigotes, resazurin fluorescence viability. inhibition, % at 10 µM. 9% of 200,000 active. AID 1063, 2008; in the data active means inhibition above about 50%;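 further: promastigotes grown with compound for 44 hours at 28 °C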
Dynein transport: inhibitors of GR-EGFP nuclear translocation, primary screen, dynein cargo transport inhibitor project, imaging, high-content, 3617.4 mouse cells. test concentration mostly 20 µM; stimulated with dexamethasone, 1 µM; stronger effect = lower value. z-score, hits read low. 0.47% of 220,000 active. AID 1381, 2008;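 active means plate z-score of nuclear minus cytoplasmic receptor signal below a set negative limit, without overly bright fluorescence or cell loss, cut at about -3.5 in these data, passing the limit was not always enough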;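 further: z-score of nuclear minus cytoplasmic ring GR-EGFP intensity difference per well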
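Buffer or medium: tet-free medium with charcoal-stripped serum / Also added: dexamethasone agonist, 1.0 µM final, for 30 min / Timing: induction 48 h, compound 1 h, agonist 30 min / Measured by: high-content fluorescence imaging after fixation / Read-out: nuclear-to-cytoplasmic GR-EGFP distribution per well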
HCT116 bCat-KO: primary screen for growth suppressors in beta-catenin knockout HCT116 cells (colon tumor, human) | HCT116 beta-catenin knockout viability, CellTiter-Glo, 60 h; stronger effect = lower value | AID 818, 2007 | viability, % at 10 µM | 1.5% of 140,000 active;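 active means viability at or under a set limit, the compound median less 4 SD, cut at about 6% in these data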
Autophagy mod: autophagy modulators in MEF cells, primary screen, imaging, high-content, MEF GFP-LC3; MEF GFP-LC3 puncta imaging; test concentration mostly 10 µM; calls only at 10 µM (by protocol); 0.98% of 190,000 active; AID 463193, 2010;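 active means percentage of spot-positive cells more than 3 SD above its plate mean, without a fluorescence outlier flag or 80% toxicity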
Numbers stand for hits; i = inactive; nt = not tested or not shown; + = active, no number. Shown are actives, neighbours in structure and some others; about 9.2% of the full set was active somewhere.

SMILES | PTEN del growth | Lmaj promast | Dynein transport | HCT116 bCat-KO | Autophagy mod
C=C(C)c1cccc(C(C)(C)NC(=O)Nc2cc(C)ccc2OC)c1 | i | 52 | i | i | i
O=Cc1ccc(-c2ccc(Cl)cc2Cl)[nH]1 | nt | i | i | nt | i
Cc1nn(CC(=O)NCc2cccnc2)c(C)c1[N+](=O)[O-] | nt | i | i | nt | i
COc1ccc(C(C(=O)NC(C)(C)C)N(Cc2ccccc2)C(=O)CCC(=O)Nc2cc(C)on2)cc1 (stereo not drawn) | nt | 95.3 | i | nt | i
CCOc1ccc(NC(=O)C(C)NS(=O)(=O)c2ccc(NC(C)=O)cc2)cc1 (stereo not drawn) | nt | i | i | nt | i
C=CC[n+]1c(-c2ccc(Cl)cc2Cl)csc1Nc1ccc(NC(C)=O)cc1 | nt | 52.5 | i | nt | i
Cc1onc(-c2ccccc2Cl)c1C(=O)OCC(=O)c1c(N)n(C)c(=O)n(C)c1=O | nt | i | i | nt | i
COC(=O)c1[nH]c2ccc(C)cc2c1NC(=O)NC1CCCCC1 | i | i | i | 5.2 | i
COc1ccc(C(=O)N2CCN(C3CCN(Cc4ccccc4)CC3)CC2)cc1OC | i | i | i | i | i
O=C(CSc1nnc(SCc2ccc(Cl)cc2)s1)N/N=C/c1c[nH]c2ccccc12 | i | 65 | i | 5.2 | i
CO/C(N)=C(\C#N)N=Cc1ccccc1Cl | nt | i | i | nt | i
COc1ccc(/C=C/C(=O)c2cc(F)ccc2OC(=O)c2ccc(OC)c(OC)c2)cc1OC | 3.3 | 92 | i | 2.9 | i
N#C/C(=C/c1ccc(CNS(=O)(=O)c2ccccc2)o1)C(N)=O | i | 51 | i | i | i
Fc1ccc(Cn2nnnc2CN2CCN(C3CCCCC3)CC2)cc1 | i | 86.1 | i | i | i
Clc1ccc(-c2nnc(N3CCOCC3)o2)cc1 | nt | nt | i | nt | nt
COc1cc(/C=N/NC(=O)COc2cc(C)cc(C)c2)ccc1OS(=O)(=O)c1ccc(C)cc1 | i | i | i | i | i
Cc1cccc2cc3c(N)c(C#N)sc3nc12 | i | i | i | i | i
Cc1ccccc1Nc1cc(C)c2c(O)cccc2n1 | i | 75 | i | i | i
O=C(Nc1ccc(Cl)c(Cl)c1)N1CCC(N2CCCCC2)CC1 | i | 91 | i | i | i
O=C(NC(=S)NCc1nc2ccccc2[nH]1)c1ccc(F)cc1 | nt | i | i | nt | i
COc1ccc(CNC(=O)Oc2ccccc2)cc1Cl | i | i | i | i | i
NC(N)=Nc1nc(-c2ccccc2)c2cc(F)ccc2n1 | nt | 100 | i | nt | i
CCN(CC)CCOc1ccc2nc(N(C)C)sc2c1 | i | i | i | i | i
Brc1ccc(-c2ccc(/C=N/Nc3nncc(-c4ccccc4)n3)o2)cc1 | i | i | i | i | +
CN1CCN(CCCNC(=O)c2ccc(/C=C3\Sc4ccccc4N(Cc4ccc(F)cc4)C3=O)cc2)CC1 | nt | 100.3 | i | nt | i
SMILES | PTEN del growth | Lmaj promast | Dynein transport | HCT116 bCat-KO | Autophagy mod
NC(=O)c1ccc[n+](CCC[n+]2cccc(C(N)=O)c2)c1 | nt | i | i | nt | i
COc1ccc(-c2cc(-c3cccs3)c(C#N)c(SCC(=O)NCc3ccccc3OC)n2)cc1 | i | 90.6 | i | i | i
CCOc1ccc(S(=O)(=O)NCCCN2CCOCC2)cc1 | i | 92 | i | i | i
Cc1ccccc1C(=O)NC1CCN(Cc2nnnn2Cc2ccc(F)cc2)CC1 | i | i | i | i | i
CC(=O)C1=C(C)NC(SCC(=O)c2ccc(C)cc2)=C(C#N)C1c1ccco1 (stereo not drawn) | i | i | i | i | +
c1coc(Cn2nnnc2CN2CCN(C3CCCC3)CC2)c1 | i | 74.0 | i | i | i
O=C(COc1ccc(-n2cnnn2)cc1)NCCc1ccc(F)cc1 | i | i | i | i | i
O=[N+]([O-])c1cccnc1N1CCN(c2ccc(F)cc2)CC1 | nt | i | i | nt | i
COc1ccc(-n2ncc3c(N4CCN(Cc5ccccc5)CC4)ncnc32)cc1 | nt | 67.3 | i | nt | i
CCOC(=O)CN1C(=O)S/C(=C/c2ccc(O)c([N+](=O)[O-])c2)C1=O | i | 52 | i | i | i
CCN(CC)S(=O)(=O)c1ccc(N=NC2=C(O)CC(C)(C)CC2=O)cc1 | i | 80 | i | i | i
CSc1nc2ccc(NS(=O)(=O)c3ccccc3F)cc2s1 | i | 59 | i | i | i
COc1cc(CNCCSc2nnnn2C)cc(Br)c1OCc1ccc(F)cc1 | i | 95 | i | i | i
O=C(NCC1CCCO1)c1cc2c(s1)CS(=O)(=O)C2 (stereo not drawn) | i | i | i | i | +
FC(F)(F)c1ccccc1C1C2=C(Nc3ncnn31)c1ccccc1CCC2 (stereo not drawn) | i | 96 | i | i | i
CCOC(=O)c1cc(-c2ccc(OC)cc2)n(CCC(=O)NCCN2CCC(C)CC2)c1C | nt | i | i | nt | i
COc1ccc(OC)c(Nc2nc3nonc3nc2N2CCCCC2)c1 | i | i | i | i | +
N#CCCn1c(SCC(=O)Nc2ccc(N3CCOCC3)cc2)nc2ccccc21 | i | i | i | i | i
Cc1cccc2c1N(C)C(=O)C2=O | nt | i | i | nt | i
COc1cccc(C2C(C(=O)OCc3ccccc3)=C(C)Nc3ncnn32)c1OC (stereo not drawn) | i | 91 | i | i | i
COc1ccc(C2CC(c3ccc([N+](=O)[O-])cc3)=NN2C(=O)c2ccccc2)cc1OC (stereo not drawn) | nt | i | i | nt | i
Cc1ccc(NC(=S)N(CCCN2CCCC(C)C2)Cc2ccco2)cc1C (stereo not drawn) | nt | 96 | i | nt | i
COc1ccc(C2=Nc3ccccc3OC2)cc1 | i | 98.0 | i | i | i
Cc1ccc(-n2cc[nH]c2=S)cc1C | i | i | i | i | i
O=S(=O)(c1ccc(Cl)cc1)N1CCN=C1SCc1ccc(Cl)c(Cl)c1 | i | i | i | i | i
SMILES | PTEN del growth | Lmaj promast | Dynein transport | HCT116 bCat-KO | Autophagy mod
O=c1oc2ccccc2c2c1nnn2CCO | nt | i | i | nt | i
Cc1nc2ccccc2c(=O)n1NC(=O)C1CCC(C(C)(C)C)CC1 (stereo not drawn) | nt | i | i | nt | i
Cc1ccc(CNC(=O)C2CCCN(C(=O)N(C)C)C2)cc1 (stereo not drawn) | i | 86.3 | i | i | i
COc1cccc(C2C(C#N)=C(N)OC3=C2C(=O)CC(c2ccco2)C3)c1OCc1ccc(F)cc1 (stereo not drawn) | i | 75.5 | i | i | i
Fc1ccc(CSc2ccc3nnc(-c4cccnc4)n3n2)cc1 | nt | 66 | i | nt | i
CCOC(=O)C1(Cc2ccc(Cl)cc2)CCN(C(=O)c2ccoc2)CC1 | nt | 53 | i | nt | i
COc1ccc(C(=O)Nc2nc3c(s2)CCCC3)cc1S(=O)(=O)N1CCCc2ccccc21 | i | 97.4 | i | i | i
Cc1cc(=O)[nH]c2c(C)c(N)ccc12 | i | i | i | i | i
CC(C)(C)CC(C)(C)NCC(O)COc1ccc2c(c1)CCC2 (stereo not drawn) | nt | 100 | i | nt | i
CN(C)S(=O)(=O)c1ccc(N2CCCC2)c(C(=O)N2CCN(c3ccc([N+](=O)[O-])cc3)CC2)c1 | nt | i | i | nt | i
